Experimental data as given in ChEMBL document CHEMBL5058577, “EUbOPEN Chemogenomics Library 2 (Multiplex)” (2022).

Test system: HEK-293T
Assay: Multiplex assay against HEK293T
Assay type: toxicity, cell-based
Conditions: human
Summary of the method: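 Cells stained live at seeding with Hoechst33342, BioTracker Green Microtubule Cytoskeleton Dye, MitoTracker Red and Annexin V Alexa Fluor 680 were imaged on a CQ1 microscope at 37°C and 5% CO2 after compound addition. Their classification by CellPathfinder machine-learning gating ran from Hoechst high-intensity objects versus normal cells, to healthy, pyknosed or fragmented nuclei among normal cells, to mitotic or apoptotic among pyknosed cells. Tubulin, mitochondrial-mass and membrane-permeability phenotypes are per cents of healthy-nucleus cells.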

[1] = 12 h, 1 µM, compound concentration 1 uM, replicate 1
[2] = 12 h, 1 µM, compound concentration 1 uM, replicate 2
[3] = 12 h, 10 µM, compound concentration 10 uM, replicate 1
[4] = 12 h, 10 µM, compound concentration 10 uM, replicate 2
[5] = 24 h, 1 µM, compound concentration 1 uM, replicate 1
[6] = 24 h, 1 µM, compound concentration 1 uM, replicate 2
[7] = 24 h, 10 µM, compound concentration 10 uM, replicate 1
[8] = 24 h, 10 µM, compound concentration 10 uM, replicate 2
[9] = 48 h, 1 µM, compound concentration 1 uM, replicate 1
[10] = 48 h, 1 µM, compound concentration 1 uM, replicate 2
[11] = 48 h, 10 µM, compound concentration 10 uM, replicate 1
[12] = 48 h, 10 µM, compound concentration 10 uM, replicate 2

`Cc1ccc(-c2ccc(F)cc2COc2ccc(CCC(=O)O)cc2)cc1` was tested, and the “Population Apoptotic (%)” value [1] was 42%, the “Population Fragmented Nuclei (%)” value [1] was 6% and the “Population Healthy Nuclei (%)” value [1] was 82%. The “Population Hoechst High Intensity Objects (%)” value [1] was 9%, the “Population Mitochondria Different-Phenotype (%)” value [1] was 36% and the “Population Mitotic Cells (%)” value [1] was 57%. For the same compound, the “Population Normal (%)” value [1] was 90%, the “Population Tubulin-Different-Phenotype (%)” value [1] was 18% and the “Total Cell Count” value [1] was 465. For the same compound, the “Population Apoptotic (%)” value [2] was 33%, the “Population Healthy Nuclei (%)” value [2] was 77% and the “Population Mitochondria Different-Phenotype (%)” value [2] was 50%. For the same compound, the “Population Mitotic Cells (%)” value [2] was 66%, the “Population Pyknosed Nuclei (%)” value [2] was 15% and the “Total Cell Count” value [2] was 324. For the same compound, the “Population Apoptotic (%)” value [3] was 32%, the “Population Fragmented Nuclei (%)” value [3] was 10% and the “Population Healthy Nuclei (%)” value [3] was 79%. The “Population Hoechst High Intensity Objects (%)” value [3] was 7%, the “Population Mitochondria Different-Phenotype (%)” value [3] was 46% and the “Population Mitotic Cells (%)” value [3] was 67%. The “Population Normal (%)” value [3] was 92%, the “Population Pyknosed Nuclei (%)” value [3] was 10% and the “Population Tubulin-Different-Phenotype (%)” value [3] was 33%. For the same compound, the “Total Cell Count” value [3] was 329, the “Population Apoptotic (%)” value [4] was 42% and the “Population Fragmented Nuclei (%)” value [4] was 7%. For the same compound, the “Population Healthy Nuclei (%)” value [4] was 83%, the “Population Hoechst High Intensity Objects (%)” value [4] was 6% and the “Population Mitochondria Different-Phenotype (%)” value [4] was 58%. For the same compound, the “Population Mitotic Cells (%)” value [4] was 57%, the “Population Normal (%)” value [4] was 93% and the “Population Pyknosed Nuclei (%)” value [4] was 9%. The “Population Tubulin-Different-Phenotype (%)” value [4] was 15%, the “Total Cell Count” value [4] was 396 and the “Population Apoptotic (%)” value [5] was 16%. For the same compound, the “Population Fragmented Nuclei (%)” value [5] was 10%, the “Population Healthy Nuclei (%)” value [5] was 82% and the “Population Hoechst High Intensity Objects (%)” value [5] was 3%. The “Population Mitochondria Different-Phenotype (%)” value [5] was 16%, the “Population Mitotic Cells (%)” value [5] was 84% and the “Population Normal (%)” value [5] was 96%. The “Population Pyknosed Nuclei (%)” value [5] was 7%, the “Population Tubulin-Different-Phenotype (%)” value [5] was 10% and the “Total Cell Count” value [5] was 688. The “Population Apoptotic (%)” value [6] was 52%, the “Population Fragmented Nuclei (%)” value [6] was 9% and the “Population Healthy Nuclei (%)” value [6] was 80%. The “Population Hoechst High Intensity Objects (%)” value [6] was 7%, the “Population Mitochondria Different-Phenotype (%)” value [6] was 33% and the “Population Mitotic Cells (%)” value [6] was 47%. For the same compound, the “Population Normal (%)” value [6] was 92%, the “Population Pyknosed Nuclei (%)” value [6] was 9% and the “Population Tubulin-Different-Phenotype (%)” value [6] was 13%. For the same compound, the “Total Cell Count” value [6] was 445, the “Population Apoptotic (%)” value [7] was 36% and the “Population Fragmented Nuclei (%)” value [7] was 11%. For the same compound, the “Population Healthy Nuclei (%)” value [7] was 76%, the “Population Hoechst High Intensity Objects (%)” value [7] was 5% and the “Population Mitochondria Different-Phenotype (%)” value [7] was 30%. The “Population Mitotic Cells (%)” value [7] was 63%, the “Population Normal (%)” value [7] was 94% and the “Population Tubulin-Different-Phenotype (%)” value [7] was 18%. The “Total Cell Count” value [7] was 397, the “Population Apoptotic (%)” value [8] was 51% and the “Population Fragmented Nuclei (%)” value [8] was 6%. The “Population Healthy Nuclei (%)” value [8] was 87%, the “Population Hoechst High Intensity Objects (%)” value [8] was 3% and the “Population Mitochondria Different-Phenotype (%)” value [8] was 37%. The “Population Mitotic Cells (%)” value [8] was 48%, the “Population Normal (%)” value [8] was 96% and the “Population Pyknosed Nuclei (%)” value [8] was 6%. The “Population Tubulin-Different-Phenotype (%)” value [8] was 13%, the “Total Cell Count” value [8] was 461 and the “Population Apoptotic (%)” value [9] was 17%. For the same compound, the “Population Fragmented Nuclei (%)” value [9] was 15%, the “Population Healthy Nuclei (%)” value [9] was 79% and the “Population Hoechst High Intensity Objects (%)” value [9] was 1%. The “Population Mitochondria Different-Phenotype (%)” value [9] was 7%, the “Population Mitotic Cells (%)” value [9] was 82% and the “Population Normal (%)” value [9] was 98%. For the same compound, the “Population Pyknosed Nuclei (%)” value [9] was 5%, the “Population Tubulin-Different-Phenotype (%)” value [9] was 8% and the “Total Cell Count” value [9] was 1149. The “Population Apoptotic (%)” value [10] was 36%, the “Population Fragmented Nuclei (%)” value [10] was 14% and the “Population Healthy Nuclei (%)” value [10] was 77%. The “Population Mitochondria Different-Phenotype (%)” value [10] was 18%, the “Population Mitotic Cells (%)” value [10] was 63% and the “Population Normal (%)” value [10] was 97%. The “Population Pyknosed Nuclei (%)” value [10] was 8%, the “Population Tubulin-Different-Phenotype (%)” value [10] was 9% and the “Total Cell Count” value [10] was 631. For the same compound, the “Population Apoptotic (%)” value [11] was 24%, the “Population Fragmented Nuclei (%)” value [11] was 12% and the “Population Healthy Nuclei (%)” value [11] was 78%. For the same compound, the “Population Mitochondria Different-Phenotype (%)” value [11] was 17%, the “Population Mitotic Cells (%)” value [11] was 75% and the “Population Normal (%)” value [11] was 97%. For the same compound, the “Population Pyknosed Nuclei (%)” value [11] was 8%, the “Population Tubulin-Different-Phenotype (%)” value [11] was 9% and the “Total Cell Count” value [11] was 713. For the same compound, the “Population Apoptotic (%)” value [12] was 31%, the “Population Fragmented Nuclei (%)” value [12] was 15% and the “Population Healthy Nuclei (%)” value [12] was 79%. The “Population Hoechst High Intensity Objects (%)” value [12] was 4%, the “Population Mitochondria Different-Phenotype (%)” value [12] was 16% and the “Population Mitotic Cells (%)” value [12] was 68%. The “Population Normal (%)” value [12] was 95%, the “Population Pyknosed Nuclei (%)” value [12] was 5% and the “Population Tubulin-Different-Phenotype (%)” value [12] was 8%. The “Total Cell Count” value [12] was 702.
